Screens from PubChem BioAssay.
Most compounds without a hit are left out; they make up all but 3.7% or so of the library.
KCNK9 inh = inhibitors of human KCNK9 two-pore domain potassium channel; Q9NPC2; HEK293 KCNK9, FluxOR thallium flux fluorescence; active compounds read low; B-score at 10 µM; 310,000 tested, 1.2% active;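 active = ratio B-score over 3 SD below the library mean, with starting fluorescence within 5 SD of its mean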;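 also: negative B-score means less thallium flux so channel inhibition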
Target sequence (Q9NPC2 whole entry, looked up, the tested form may be a part): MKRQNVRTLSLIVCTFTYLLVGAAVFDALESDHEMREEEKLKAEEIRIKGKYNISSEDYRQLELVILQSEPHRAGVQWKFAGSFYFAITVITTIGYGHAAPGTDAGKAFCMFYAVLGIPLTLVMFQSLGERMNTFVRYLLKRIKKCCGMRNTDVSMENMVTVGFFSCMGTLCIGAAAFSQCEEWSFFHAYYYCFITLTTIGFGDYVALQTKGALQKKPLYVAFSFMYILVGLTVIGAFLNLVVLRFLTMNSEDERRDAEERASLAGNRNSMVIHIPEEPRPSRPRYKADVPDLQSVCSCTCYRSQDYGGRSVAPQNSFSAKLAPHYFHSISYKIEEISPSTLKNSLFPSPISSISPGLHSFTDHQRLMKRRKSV
hERG protect = compounds protecting human hERG from proarrhythmic drug block; activation (rescue from dofetilide block), less the hit threshold, % at 10 µM; AID 1511; CHO-hERG, FluxOR thallium flux, dofetilide IC70 present; Q12809; 310,000 tested, 0.51% active;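 active = activation above the mean of controls blocked by dofetilide plus 5 SD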;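 also: thallium influx through hERG after potassium depolarization seen as dye fluorescence rise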
Kir21 block = blocks the mouse Kir2.1 inward-rectifier potassium channel | HEK293-Kir2.1, FluxOR thallium flux fluorescence; active compounds read low | P35561 | 310,000 tested, 0.85% active | B-score at 10 µM | AID 1672;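 active = fluorescence ratio B-score at or below minus 3 SD of library scores, with starting-brightness B-score within 2 SD, cut at about -4.2 in these data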;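 also: channel flux triggered by added potassium and thallium sulfate stimulus; B-score of peak minus minimum fluorescence over baseline after thallium stimulus; more negative B-score means stronger Kir2.1 block with less thallium influx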
KCNK3 inh = human KCNK3 channel inhibition, primary screen. O14649. CHO-KCNK3 thallium flux, FluxOR fluorescence; active compounds read low. B-score at 10 µM. 340,000 tested, 0.84% active;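 active = B-score under library mean minus 4 SD, starting fluorescence ratio at most library mean plus 5 SD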;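 also: more negative B-score means stronger inhibition of thallium flux through KCNK3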
KCNQ1 act = potentiates or activates the human KCNQ1 potassium channel. AID 2648. 310,000 tested, 0.35% active. B-score at 10 µM. P51787. CHO-K1 KCNQ1, thallium flux FluxOR fluorescence; active compounds read high;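 active = fluorescence ratio B-score, a plate-corrected score, at least three library SD, with initial intensity B-score within 5 SD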
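Assay system: CHO-K1 cells stably expressing KCNQ1. Medium: assay buffer for compound exposure, DMSO matched across wells. Timing: 37 °C overnight plating, 90-min dark dye load, 20-min compound pretreatment. Signal: kinetic FluxOR fluorescence, 10 s baseline plus 110 s post-stimulus.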
KCNQ1 block = inhibitors of human KCNQ1 potassium channel. P51787. CHO-K1 KCNQ1, FluxOR thallium flux fluorescence; active compounds read high. B-score at 10 µM. 310,000 tested, 1.3% active. AID 2642;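 active = compounds whose thallium flux B-score, printed positive for inhibition, exceeds three library SD while starting fluorescence stays within three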;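 also: channel opened by potassium depolarization with thallium stimulus after 20 min compound exposure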
KCNK3 confirm = human KCNK3 channel inhibition, confirmation assay. shares compounds with KCNK3 inh. CHO-KCNK3 thallium flux, FluxOR fluorescence; 0% buffer, 100% carvedilol maximal block. ratio percent of control, % at 10 µM. 2,400 tested, 99% active. AID 651638;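 active = ratio percent of control, averaged over triplicates, above buffer control mean plus 5 SD, cut at about 64% in these data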;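 also: ratio is the fluorescence rise from min to max over baseline after thallium stimulus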
KCNK3 uninduced = counter-screen for KCNK3 inhibitors: effect in non-induced cells; shares compounds with KCNK3 inh; non-induced KCNK3 parental cells, FluxOR thallium flux; active compounds read low; thallium flux ratio (lower = more inhibition) at 10 µM; 2,400 tested, 40% active;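 active = thallium flux ratio, averaged over three wells, more than 5 SD below the buffer control mean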;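 also: host cells are CHO cells without KCNK3 induction; ratio is peak minus trough fluorescence over baseline then normalized to buffer controls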
* = called active by the depositor.

CC(C)[C@H]1C(=O)N2CCC[C@H]2[C@]2(O)O[C@](NC(=O)[C@@H]3C=C4c5cccc6[nH]cc(c56)C[C@H]4N(C)C3)(C(C)C)C(=O)N12 was read as KCNK3 inh inactive.
`C[C@H]1CCC/C=C/[C@@H]2C[C@H](O)C[C@H]2[C@H](O)/C=C/C(=O)O1` gave KCNK3 inh inactive.
Screening CN1C(=O)C(=Cc2ccc(N3CCCCCC3)o2)C(=O)N(C)C1=S returned KCNK3 inh inactive.
Clc1ccc(CCC(Cn2ccnc2)Sc2c(Cl)cccc2Cl)cc1 (stereo not drawn) was read as KCNK3 inh -14.4*, KCNK3 confirm 119.7* and KCNK3 uninduced 0.153*.
`Cc1cc[n+](Cc2ccccc2)cc1` gave KCNK9 inh inactive, hERG protect -1.7, Kir21 block 0.02, KCNK3 inh inactive, KCNQ1 act inactive and KCNQ1 block inactive.
`COc1ccc(N=Cc2c(O)n(Cc3ccccc3)c(=S)[nH]c2=O)c(OC)c1` gave KCNK9 inh inactive, hERG protect -14.8, Kir21 block 0.5, KCNK3 inh -8.73*, KCNQ1 act inactive, KCNQ1 block 6*, KCNK3 confirm 151.3* and KCNK3 uninduced inactive.
Screening CN(C)c1ccc(/C=C/C=C/c2sc3ccccc3[n+]2C)cc1 returned KCNK9 inh inactive, hERG protect -18.2, Kir21 block 0.58, KCNK3 inh inactive, KCNQ1 act inactive and KCNQ1 block inactive.
`O=C(NCc1ccccc1)c1cccn(Cc2ccccc2)c1=O` gave KCNK9 inh inactive, hERG protect -12.3, Kir21 block -0.56, KCNK3 inh -9.78*, KCNQ1 act inactive, KCNQ1 block inactive, KCNK3 confirm 108.0* and KCNK3 uninduced inactive.
`CC(C)N(Cc1ccco1)/N=C/c1c(O)n(Cc2ccccc2)c(=O)[nH]c1=O` gave KCNK9 inh inactive, hERG protect -6.2, Kir21 block -0.54, KCNK3 inh inactive, KCNQ1 act inactive and KCNQ1 block inactive.
`CCCCn1c(=O)c(C(=O)Nc2ccccn2)c(O)c2ccccc21` gave KCNK9 inh inactive, hERG protect -4.2, Kir21 block 0.54, KCNK3 inh -8.72*, KCNQ1 act inactive, KCNQ1 block 7*, KCNK3 confirm 104.0* and KCNK3 uninduced 0.142*.
`CCN(CC)S(=O)(=O)c1cccc(N=Nc2c(O)n(CC)c(=S)n(CC)c2=O)c1` gave KCNK9 inh -6.76*, hERG protect -20.4, Kir21 block -0.24, KCNK3 inh -11.5*, KCNQ1 act inactive, KCNQ1 block inactive, KCNK3 confirm 117.3* and KCNK3 uninduced inactive.
Screening CCc1ccc2c(CN3CC=C(c4ccccc4)CC3)cc(=O)oc2c1 returned KCNK9 inh inactive, hERG protect -10.1, Kir21 block 1.71, KCNK3 inh inactive, KCNQ1 act inactive and KCNQ1 block inactive.
COc1ccc(C2=NCC(=O)N(CC(=O)NCc3ccco3)c3sc4c(c32)CCCC4)cc1 was read as KCNK9 inh inactive, hERG protect -5.8, Kir21 block 0.88, KCNK3 inh -8.88*, KCNQ1 act inactive, KCNQ1 block inactive, KCNK3 confirm 104.3* and KCNK3 uninduced inactive.
CC(C)CCNC(=O)c1cc(C(=O)c2cc(Br)ccc2O)cn(CCC(C)C)c1=O was read as KCNK9 inh inactive, hERG protect -8.5, Kir21 block -0.37, KCNK3 inh -11.4*, KCNQ1 act inactive, KCNQ1 block inactive, KCNK3 confirm 102.7* and KCNK3 uninduced inactive.
Clc1ccc(C(Cn2ccnc2)OCc2csc3c(Cl)cccc23)c(Cl)c1 (stereo not drawn) was read as KCNK3 inh -11.6*, KCNK3 confirm 105.3* and KCNK3 uninduced 0.156*.
